The values below come from ChEMBL document CHEMBL1128395, “Design and synthesis of novel inhibitors of HIV-1 reverse transcriptase” (J Med Chem, 1995).

The target of experiment [1] is Human immunodeficiency virus type 1 reverse transcriptase (Human immunodeficiency virus 1, UniProt Q72547). Put plainly: Inhibitory activity against HIV-1 Reverse transcriptase. The procedure, abridged: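 Cell-free HIV-1 reverse transcriptase inhibition assay, with TIBO and BI-RG-587 run as reference inhibitors. IC50 is the inhibitor concentration giving 50% enzyme inhibition, taken as the mean of at least two independent assays.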

In another experiment the test system is MT4. Put plainly: Compound was evaluated for effective concentration required to achieve 50% protection of MT-4 cells against cytopathic effect of HIV-1. In kind it is functional, cell-based. The following applies: Homo sapiens. In general terms: Damage to the host cells serves as the signal in cytopathic effect assays.

pEC50, pIC50: −log10 of the molar value.

Broadly, the pIC50 is the negative decadic logarithm of the IC50, by convention in mol/L. Higher therefore signals a low IC50. In turn, `O=c1[nH]c(=O)n(COCCO)c2c1C(c1ccc([N+](=O)[O-])cc1)Nc1ccccc1S2` (configuration not stated) had a negative logarithm of the IC50 (pIC50) in experiment [1] of under 4.00.
On the same count and under the same terms, the value for `CC(=O)OCCOCn1c2c(c(=O)[nH]c1=O)C(c1ccccc1)Nc1ccccc1S2` (configuration not stated) was under 4.00.
By pEC50 is commonly meant −log10 of the EC50, conventionally taken in molar units. Regarding `Cc1c(O)nc(O)nc1Sc1ccccc1`, the pEC50 with MT4 was under 3.60.
For the molecule `CC(=O)OCCOCn1c2c(c(=O)[nH]c1=O)C(=O)Nc1ccccc1S2`, the negative-log IC50 (pIC50) in experiment [1] is under 4.00.
On the same count and under the same terms, the value for `CC(=O)OCCOCn1c2c(c(=O)[nH]c1=O)CNc1ccccc1S2` was 4.94.
Take `CCOCCOCn1c2c(c(=O)[nH]c1=O)CNc1ccccc1S2`: in experiment [1], the negative logarithm of the IC50 (pIC50) was 6.19.
Still for that read-out and setting: in the case of `O=c1[nH]c(=O)n(COCCO)c2c1C(c1ccccc1)Nc1ccccc1S2` (configuration not stated) it was under 4.00; in that of `O=c1[nH]c2c(c(=O)[nH]1)CNc1ccccc1S2` [PYRIMIDOBENZOTHIAZEPINE], under 4.00.
The same measure, in the same setting: in the case of `CC(=O)OCCOCn1c2c(c(=O)n(C)c1=O)CNc1ccccc1S2` it was under 4.00.
Same read-out and setting: in the case of `CC(=O)OCCOCn1c2c(c(=O)[nH]c1=O)CN(C)c1ccccc1S2` it was 4.83.
`CCOCn1c2c(c(=O)[nH]c1=O)CNc1ccccc1S2`: in experiment [1], the negative logarithm of the IC50 (pIC50) was 4.30.
As for `O=c1[nH]c(=O)n(COCCO)c2c1CNc1ccccc1S2`, the pIC50 in experiment [1] was under 4.00.
